PubChem BioAssay AID1019 (Sanford-Burnham Center for Chemical Genomics, 2008)
Among all 190,000 compounds or so, fewer than 10 were called active.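 How the source made its calls: active means over 50% inhibition of intestinal alkaline phosphatase at 20 µM in the single-dose screen; inactive means the rest.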 Not all results are given here.

Tested on: alkaline phosphatase, intestinal [Bos taurus]
Assay: IAP enzyme activity blockers – biochemical, bovine IAP, CDP-star luminescence, selectivity assay for TNAP inhibitor project, primary screen (AID 1019)
Settings: purified bovine IAP, 30 min, at 20 µM, stronger effect = higher value
How it was run: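 System: Purified bovine intestinal alkaline phosphatase (IAP) enzyme | Input: IAP diluted 1/65,000,000 in the well | Also added: CDP-star chemiluminescent phosphatase substrate, 30 µM final | Dosing: 20 µM single dose | Times: Enzyme reaction for 30 min at room temperature | Detection: Luminescence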

inhibition, inactive:
CC(C)C(=O)Nc1ccc2oc(=O)ccc2c1 7%
CCOC(=O)/C(C#N)=C/c1ccc(N2CCCCC2)cc1 11.8%
CC(C)(c1ccccc1)c1ccc(OCCN)cc1 14.7%
COC(=O)Cc1ccc(NC(=S)NCc2ccco2)cc1 4%
COc1ccc(/C=N/N=C2/C(=O)Nc3ccccc32)cc1O 5%
COc1cc(NS(=O)(=O)c2ccc(NC(=O)CN3C(=O)c4ccccc4C3=O)cc2)ncn1 3.8%
CN(C)CCN=c1cc(-c2ccccc2)oc2ccc(Cl)cc12 -8.9%
CC(C)(C)NC(=O)c1ccc(Cn2cc(C(F)(F)F)ccc2=O)cc1 4.3%
Oc1ccc(N2CCN(C(=S)NCc3ccccc3)CC2)cc1 6.1%
CCCCN(CC)CCCNC(=O)c1ccc(CSc2nc3ccncc3[nH]2)cc1 -24%
O=C(CCc1ccccc1)Nc1nn[nH]n1 5.5%
CC1CCCN(CC(O)COc2ccc3c(c2)OCO3)C1 (stereo not given) 3.1%
Cc1ccccc1C1CC(c2cccs2)=NN1S(C)(=O)=O (stereo not given) 18.1%
CCN(c1ccccc1)S(=O)(=O)c1ccc2[nH]c(=O)[nH]c2c1 3.4%
O=S(=O)(NCCc1ccc(F)cc1)c1cccc2cccnc12 10.8%
COc1cc(/C=C/C(=O)OCC(=O)N2CCOCC2)ccc1OCC#N -7.3%
O=C(Cn1cnc2ccccc21)N/N=C/c1ccco1 -22.7%
CC1CC(C)CN(CCC(=O)Nc2ccc3c(c2)CCC3)C1 (stereo not given) -14.7%
O=C(COC(=O)/C=C/c1ccc(S(=O)(=O)N2CCCCCC2)cc1)NCc1ccccc1Cl 14.5%
CCCNC(=O)NC(=O)COC(=O)CC(NC(N)=O)c1ccc(Cl)cc1 (stereo not given) 7.6%
Cc1c(C=O)c2ccccc2n1CC(=O)O -6.7%
CCn1nc(C)c(CN2CCN(Cc3ccc(OC)c(C)c3C)C(CCO)C2)c1C (stereo not given) -4.7%
COc1ccc(C2CC(c3cccs3)Nc3nnnn32)cc1 (stereo not given) 16.6%
CCN(CC)C(=O)N(CC)Cc1ccccc1 -1.7%
Cc1ccc(Nc2c(F)c(F)c(F)c(F)c2C(=O)O)c(C)c1 1.3%
C=CCN(c1ccc(Cl)cc1)S(=O)(=O)c1cccc(C(=O)OCC(=O)N(C)C)c1 -6.8%
Cn1cc(-c2ccccc2)cc(C#N)c1=O -3.4%
CC(C)(C)n1ncc2c(=O)n(Cc3ccc(Cl)cc3)cnc21 -1.6%
CCCCCCCNc1nc(Cl)nc(NCCO)n1 -10.7%
CCOC(=O)C1(Cc2ccccc2C(F)(F)F)CCN(C(=O)c2cc(C)n(C)n2)CC1 -5.4%
CCN(CC)CCNc1nc(-c2ccc(OC(F)F)cc2)c(C)s1 -8.2%
O=C(Nc1cccc(F)c1)c1coc(=O)c(Br)c1 13.2%
COC(=O)c1ccc(C(=O)OC)c(NC(=S)N2CCN(c3ccc(F)cc3)CC2)c1 -5.9%
CC(NC(=O)CCC(=O)N1CCN(S(=O)(=O)c2ccc(Cl)cc2)CC1)c1ccccc1 (stereo not given) -56.8%
COc1cc(C(=S)NC2CCCCC2)ccc1O 5.4%
CCOc1ccc(NC(=S)NC(=O)/C=C/c2ccc(OC)cc2)c([N+](=O)[O-])c1 -34%
C=CCO/N=C/C1=C(O)C(C(=O)OC)C(C)(C)CC1=O (stereo not given) -21.8%
CC(NC(=O)CC1SC(N)=NC1=O)c1ccccc1 (stereo not given) -8.1%
C/C(=N\NC(=O)c1ccc(CSc2nc(C)cc(C)n2)cc1)C1CCCCC1 -2.1%
COc1ccc(OC)c(CNC(=O)c2cc(=O)[nH]c3ccc(S(=O)(=O)N4CCCC4)cc23)c1 9.9%
Cc1cccc(NC(=O)c2nnn(-c3cccc(C(F)(F)F)c3)c2N)c1 6.8%
CCOC(=O)N1CCN(C(=O)C2CCN(Cc3ccc(OC)cc3OC)CC2)CC1 3.5%
O=C(NCCc1ccccc1)C1CCN(S(=O)(=O)c2ccc(Br)s2)CC1 2.9%
CSc1nc2c(c(=O)[nH]1)C(c1cccc(Cl)c1Cl)CC(=O)N2 (stereo not given) -12.6%
Cc1ccc(CCC(=O)Nc2ncc(Cc3cc(Cl)ccc3Cl)s2)o1 5.3%
